A selection: hits, their analogues and other compounds. The true share with any hit is near 3%.
MEKK2 mut-MEK5 – MEK5 binding signal on mutant MEKK2 PB1, primary screen, biochemical, multiplex bead flow cytometry, Alexa488-MEK5. 0.35% of 290,000 active. Alexa488-MEK5 binding to MEKK2 mutant. percent response, % at 10 µM. AID 1530, 2009; in the data active means percent response above about 24%, passing the limit was not always enough
UBC13 inh – UBC13 polyubiquitin chain formation inhibitors, primary screen, biochemical, TR-FRET, uHTS | Ubiquitin-conjugating enzyme E2 N (Homo sapiens), P61088 | 0.47% of 330,000 active | inhibition, % at 20 µM; in the data active means inhibition above about 45%, passing the limit was not always enough
Target sequence (P61088 whole entry, looked up): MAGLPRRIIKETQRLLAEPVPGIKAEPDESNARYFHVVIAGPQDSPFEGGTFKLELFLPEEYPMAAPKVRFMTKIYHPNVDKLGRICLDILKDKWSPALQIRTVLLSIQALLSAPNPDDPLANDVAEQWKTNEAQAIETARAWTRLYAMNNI
MEKK2 WT-MEK5 – modulators of MEK5 binding to wildtype MEKK2, primary screen, biochemical, multiplex bead flow cytometry, Alexa488-MEK5. Alexa488-MEK5 binding to MEKK2 WT; actives lie on both sides. binding response (% of control), % at 10 µM. Mitogen-activated protein kinase kinase kinase 2 (Homo sapiens), Q9Y2U5. 1.1% of 290,000 active; in the data active means binding response below about 67% or above about 130%
MEKK3 PB1 HTS – modulators of MEKK3-MEK5 PB1 binding, primary screen, biochemical, wildtype MEKK3, multiplex bead flow cytometry, Alexa488-MEK5; bead-based flow cytometry, Alexa488-MEK5 binding to MEKK3; actives lie on both sides; 0 = blocked by unlabeled MEK5, 100 = vehicle; 1.4% of 290,000 active; binding response (% of control), % at 10 µM;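 active means binding response more than 3 SD above or below the average of its plate-row segment, actives on both sides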;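 further: Alexa488 bead fluorescence after subtracting the streptavidin-only scavenger bead signal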
UCH37 inh – inhibitors of human UCH37 deubiquitinase, primary screen, biochemical, Ub-AMC cleavage, fluorescence. inhibition, % (no concentration beside the values). 0.33% of 330,000 active. Ubiquitin carboxyl-terminal hydrolase isozyme L5 (Homo sapiens), Q9Y5K5. AID 588478, 2011. purified proteasome/UCH37;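 active means mean inhibition over replicate wells above about 20%, limit read from the data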
Target sequence (Q9Y5K5 whole entry, looked up): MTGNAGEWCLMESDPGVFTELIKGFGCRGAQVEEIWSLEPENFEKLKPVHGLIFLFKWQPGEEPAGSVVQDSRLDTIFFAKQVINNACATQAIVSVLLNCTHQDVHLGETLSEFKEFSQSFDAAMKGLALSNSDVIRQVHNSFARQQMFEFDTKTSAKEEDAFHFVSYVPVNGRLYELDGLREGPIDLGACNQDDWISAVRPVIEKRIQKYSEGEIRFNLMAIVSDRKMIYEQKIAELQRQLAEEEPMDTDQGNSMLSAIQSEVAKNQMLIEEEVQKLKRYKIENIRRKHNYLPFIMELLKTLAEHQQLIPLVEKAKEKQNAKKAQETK
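system = Proteasome-associated human UCH37 deubiquitinase | amount = 0.15 nM proteasome as dispensed | medium = pH 7.4 Tris-HCl (50 mM) with ovalbumin, ATP-MgCl2, DTT | incubation = 30 min preincubation with enzyme, 25 min cleavage at room temperature | detection = AMC fluorescence 355/460 nm | read-out basis = percent inhibition | controls = no-proteasome and no-compound wells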
Apaf1 inhib – inhibitors of human Apaf-1 apoptosome, primary screen, biochemical, DEVD-Rh110 fluorescence, uHTS. reconstituted apoptosome caspase-3 activity. inhibition, % at 20 µM. 0.71% of 330,000 active; active means inhibition of at least 40% at 20 µM
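Material: reconstituted apoptosome with Apaf-1, cytochrome c, caspase-9, procaspase-3, dATP / Buffer or medium: pH 7.5 Hepes buffer with CHAPS, BSA, DTT / Also added: cytochrome c with DEVD-Rh110 / Schedule: compound with Apaf-1, dATP, procaspase-3 30 min, then 50 min reaction, room temperature / Technique: rhodamine 110 fluorescence at Ex 480/Em 540 nm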
MEKK2wt confirm – modulators of MEK5 binding to wildtype MEKK2, confirmation, biochemical, single concentration, multiplex bead flow cytometry; Alexa488-MEK5 binding to MEKK2 WT; actives lie on both sides; 2.4% of 5,900 active; binding response (% of control), % at 10 µM; shares compounds with MEKK3 PB1 HTS; in the data active means binding response below about 16% or above about 210%; inactive means in between
MEKK2mut-MEK5 – mutant MEKK2 PB1-MEK5 binding signal retest – biochemical, single concentration, multiplex bead flow cytometry, confirmation; AID 1893, 2009; percent response, % at 10 µM; 2% of 5,900 active; shares compounds with MEKK3 PB1 HTS; Alexa488-MEK5 binding to MEKK2 mutant; in the data active means percent response mostly above about 71%, no sharp cut-off; inactive means mostly below about 38%;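 further: higher means compound restores mutant binding toward wildtype level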
MEKK3-MEK5 inh – MEKK3 wild-type PB1 binding to MEK5, inhibitors, confirmation, biochemical, bead multiplex flow cytometry, single concentration, wildtype. AID 1894, 2009. binding response (% of control), % at 10 µM. 1.8% of 5,900 active. Alexa488-MEK5 binding to MEKK3; stronger effect = lower value. shares compounds with MEKK3 PB1 HTS;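 active means binding response below 72% of control, or above a set upper limit, though filed actives all read lower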
Numbers stand for hits; i = inactive; nt = no result given; [ ] = another dose, or the depositor's remark.

SMILES	MEKK2 mut-MEK5	UBC13 inh	MEKK2 WT-MEK5	MEKK3 PB1 HTS	UCH37 inh	Apaf1 inhib	MEKK2wt confirm	MEKK2mut-MEK5	MEKK3-MEK5 inh
O=C(COc1ccc(C(=O)Nc2ccc(Cl)cc2)cc1)NCc1ccccc1	i	i	i	155	i	i	i	i	i
CC(=O)c1ccc2c(c1)C1C=CCC1C(C(=O)O)N2 (stereo not given)	i	i	i	i	i	i	nt	nt	nt
CC(=O)c1ccc(NS(=O)(=O)c2ccc(N)cc2)cc1	i	i	i	135	i	i	i	i	i
CCOC(=O)c1sc(NC(=O)c2ccc(Cl)s2)cc1C	i	i	i	i	i	i	nt	nt	nt
O=C(CCCC(=O)N(CC(=O)NC1CCCC1)C1CCCC1)Nc1ccccn1	i	i	i	72[inhibitor]	i	i	-1.0[inhibitor]	i	i
O=C1/C(=C/c2ccco2)SC(=S)N1CCC(=O)N1CCCCC1CCO (stereo not given)	i	i	i	i	i	i	nt	nt	nt
Fc1ccc(-n2c(-c3cccs3)nc3nc4ccccc4nc32)cc1	i	i	i	134	i	i	i	i	i
O=c1c(C=NCc2cccnc2)c(C(F)(F)F)[nH]n1-c1nc2ccccc2s1	275	i	nt	i	i	i	i	i	i
Cc1cc(NS(=O)(=O)c2ccc(NC(=O)COc3c(C)cc(Br)cc3C)cc2)no1	i	i	i	i	i	i	nt	nt	nt
CCOC(=O)c1c(C)n(C)c2ccc(OC)c(NC(=O)CN3CCC(C(=O)OCC)CC3)c12	i	i	i	47[inhibitor]	i	i	i	i	i
Cc1ccccc1C(=O)Nc1cc(S(=O)(=O)N2CCCCC2)ccc1N1CCN(C)CC1	i	i	i	i	i	i	nt	nt	nt
COc1ccc(N2CCN(C(=O)CSc3nnc4c(C)cc5ccc(C)c(C)c5n34)CC2)cc1	i	i	i	36[inhibitor]	i	i	i	i	i
COc1ccc(C(=O)NC(C(=O)N2CCc3ccccc32)C(C)C)cc1 (stereo not given)	i	i	i	i	i	i	nt	nt	nt
Cc1ccc(NC(=O)c2ccc(-c3nn(C)c(=O)c4ccccc34)cc2)cc1	i	i	i	i	i	i	nt	nt	nt
COc1ccc(C)cc1S(=O)(=O)N1CCCC(C(=O)N2CCN(c3ccccc3F)CC2)C1 (stereo not given)	i	i	i	i	i	i	nt	nt	nt
CC(NC(=O)COc1ccccc1)C1COc2ccccc2O1 (stereo not given)	i	i	i	i	i	i	nt	nt	nt
COc1ccc(S(=O)(=O)N2CCCC2)cc1NC(=O)c1ccccc1F	i	i	i	i	i	i	nt	nt	nt
CCC(OC(=O)C1=Cc2ccccc2OC1)C(=O)NC1CCCC1 (stereo not given)	i	i	i	126	i	i	i	i	i
CCOC(=O)c1cnc2c(ccc3ccccc32)c1NCCCN(C)C	i	i	151	i	i	i	i	i	i
O=C(COc1ccccc1[N+](=O)[O-])N/N=C/c1ccc(OC(=O)c2ccco2)cc1	i	i	i	139	nt	i	i	i	i
